Active and inactive are the calls of the source. No cut-off for these calls is given here.
Experiments:
Plasmodium falciparum [1] = assay: Antimalarial activity against pyrimethamine/chloroquine-resistant Plasmodium falciparum W2 infected in human type A-positive erythrocytes after 48 hrs by [3H]-hypoxanthine incorporation assay; format: functional, cell-based
In short: (§1)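 Compound from 10.0 mM DMSO stock, diluted ≥1:400, then 11 concentrations in duplicate. Incubated at 37 °C under 90% N2/5% O2/5% CO2 for 48 h, then 3H-hypoxanthine added for 24 h more. CPM counted; EC50 by nonlinear regression.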

Plasmodium falciparum [2] = assay: Antimalarial activity against mefloquine/chloroquine/atovaquone/pyrimethamine-resistant Plasmodium falciparum TM90-C2B infected in human type A-positive erythrocytes after 48 hrs by [3H]-hypoxanthine incorporation assay; format: functional, cell-based; in short: as §1
[3] = Resistance index, ratio of EC50 for mefloquine/chloroquine/atovaquone/pyrimethamine-resistant Plasmodium falciparum TM90-C2B to EC50 for pyrimethamine/chloroquine-resistant Plasmodium falciparum W2; format: functional
J774 = assay: Cytotoxicity against mouse J774 cells after 72 hrs by CellTiter-96 aqueous one solution cell proliferation assay; format: cell-based; settings: J774, 72 h
In short: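 Compounds from 10 µg/mL or 20 µM top concentration, 1:2 serial dilutions over 11 concentrations, 72 h at 37 °C, 5% CO2. MTS-type reagent added for 4 h, absorbance read at 490 nm. IC50 by nonlinear regression.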

Plasmodium berghei [4] = assay: Antimalarial activity against Plasmodium berghei infected in human HepG2 cells after 44 hrs by luciferase assay; format: functional, cell-based; settings: HepG2, 44 h
In short: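 HepG2 cells, 75000 per well, in DMEM with 10% FBS at 37 °C, 5% CO2. 5000 Pb luciferase sporozoites from dissected mosquito salivary glands added per well for 3 h, then washed three times with PBS. Serially diluted compound added in triplicate, 44 h at 37 °C. Cells lysed, luciferase substrate added, luminescence read.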

[5] = Aqueous solubility of compound at pH 6.5; format: physicochemical
Plasmodium berghei [6] = assay: animal or person; settings: in Mus musculus, po, read-out: INH
Plasmodium berghei [7] = assay: Antimalarial activity against blood stage form of GFP transfected Plasmodium berghei infected in mouse assessed as protection against parasitemia at 10 mg/kg, po administered on day 3, 4, 5 post infection measured on day 30 by Thompson test; format: functional, organism-based
In short: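 Modified Thompson model: mice inoculated ip with 2×10^6 P. berghei (GFP)-infected red blood cells, parasitemia near 1% by day 3. […] Animals followed for 30 days; survival to day 30 with parasitemia below 1% counted as cure.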

Plasmodium berghei [8] = assay: Antimalarial activity against blood stage form of GFP transfected Plasmodium berghei infected in mouse assessed as mouse survival day at 10 mg/kg, po administered on day 3, 4, 5 post infection by Thompson test; format: functional
Plasmodium berghei [9] = assay: Antimalarial activity against liver stage form of luciferase transfected Plasmodium berghei sporozoites infected in mouse assessed as inhibition of parasitemia at 25 mg/kg administered via oral gavage 1 hr post infection measured on day 9 by bioluminescence method relative to control; format: functional
Plasmodium berghei [10] = assay: Antimalarial activity against liver stage form of luciferase transfected Plasmodium berghei sporozoites infected in mouse assessed as inhibition of parasitemia at 50 mg/kg, sc administered 1 hr post infection measured on day 9 by bioluminescence method relative to control; format: functional
Plasmodium berghei [11] = assay: Antimalarial activity against liver stage form of luciferase transfected Plasmodium berghei sporozoites infected in mouse assessed as protection against parasitemia at 25 to 50 mg/kg administered via oral gavage 1 hr post infection measured on day 30 by bioluminescence method; format: functional, organism-based
In short: (§2)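 Mice infected with luciferase-expressing P. berghei sporozoites, five per group. A single dose in PEG 400 was given orally by gavage (25, 50, 100 mg/kg) or subcutaneously (50 mg/kg) 1 h after infection. Infected untreated controls and a primaquine drug control were included. Whole-animal imaging was done 5 min after ip D-luciferin (100 mg/kg) under isoflurane, at 44 h and days 6, 9 and 13. Survival/cure followed to day 30.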

Plasmodium berghei [12] = assay: Antimalarial activity against liver stage form of luciferase transfected Plasmodium berghei sporozoites infected in mouse assessed as protection against parasitemia at 50 mg/kg, sc administered 1 hr post infection measured on day 30 by bioluminescence method; format: functional, organism-based; in short: as §2
Plasmodium berghei [13] = assay: Antimalarial activity against liver stage form of luciferase transfected Plasmodium berghei sporozoites infected in mouse assessed as protection against parasitemia at 100 mg/kg administered via oral gavage 1 hr post infection measured on day 6 to 13 by bioluminescence method; format: functional, organism-based; in short: as §2
Plasmodium berghei [14] = assay: Antimalarial activity against liver stage form of luciferase transfected Plasmodium berghei sporozoites infected in mouse assessed as protection against parasitemia at 100 mg/kg administered via oral gavage 1 hr post infection measured at 44 hrs by bioluminescence method; format: functional, organism-based; in short: as §2
Plasmodium berghei [15] = assay: Antimalarial activity against liver stage form of luciferase transfected Plasmodium berghei sporozoites infected in mouse assessed as inhibition of parasitemia at 50 mg/kg administered via oral gavage 1 hr post infection measured on day 9 by bioluminescence method relative to control; format: functional
Plasmodium berghei [16] = assay: animal or person; settings: in Mus musculus, po, read-out: INH; remark: listed apart in the source

Structure (SMILES) | EC50 (Plasmodium falciparum [1]) [nM] | EC50 (Plasmodium falciparum [2]) [nM] | EC50 (J774) [nM] | EC50 (Plasmodium berghei [4]) [nM] | also measured
COC(=O)c1c[nH]c2cc(N3CCN(c4ccc(OC)cc4)CC3)ccc2c1=O | 7.8 | 150 | > 20000 | – | Ratio EC50 [3]: 20
COC(=O)c1c[nH]c2cc(CCN3CCN(Cc4ccccc4)CC3)ccc2c1=O | 120 | > 2000 | > 20000 | 160 | solubility [5]: ≥ 80 µM
Cc1[nH]c2cc(CN3CCN(c4ccc(C(F)(F)F)cc4)CC3)ccc2c(=O)c1Br | 120 | 95 | > 20000 | – | Ratio EC50 [3]: 0.8
Cc1cc(=O)c2ccc(CN3CCN(c4ccc(F)cc4)CC3)cc2[nH]1 | 1200 | 1500 | > 20000 | – | Ratio EC50 [3]: 1.2
COC(=O)c1c[nH]c2cc(CN3CCN(c4ccc(OC)cc4)CC3)c(OC)cc2c1=O | 3.4 | 860 | 16000 | 10 | inhibition in vivo at 50 mg/kg (Plasmodium berghei [6]): 70.6%
COC(=O)c1c[nH]c2cc(CN3CCN(Cc4ccccc4)CC3)c(C)cc2c1=O | 1.5 | 890 | > 20000 | 9.5 | inhibition in vivo at 50 mg/kg (Plasmodium berghei [6]): 24.6%
O=C1C(O)=C([C@H]2CC[C@H](c3ccc(Cl)cc3)CC2)C(=O)c2ccccc21 [ATOVAQUONE] | – | – | 28000 | – | Activity (Plasmodium berghei [7]): Active
COC(=O)c1c[nH]c2cc(CN3CCN(c4ccc(F)cc4)CC3)ccc2c1=O | 1.8 | 130 | 2000 | 1.1 | Survival (Plasmodium berghei [8]): <=21 day; Activity (Plasmodium berghei [7]): inactive
COC(=O)c1c[nH]c2cc(CN3CCN(Cc4ccccc4)CC3)ccc2c1=O | 1.4 | 150 | 10000 | 44 | solubility [5]: ≥ 80 µM; inhibition in vivo at 50 mg/kg (Plasmodium berghei [6]): 12.3%
COC(=O)c1c[nH]c2cc(CN3CCN(c4ccccc4)CC3)c(C)cc2c1=O | 0.44 | 150 | 12000 | 6.9 | Activity (Plasmodium berghei [7]): inactive
Cc1[nH]c2cc(CN3CCN(c4ccc(C(F)(F)F)cc4)CC3)ccc2c(=O)c1Cl | 140 | 1500 | > 20000 | – | Ratio EC50 [3]: 11
Cc1[nH]c2cc(CN3CCN(c4ccc(F)cc4)CC3)ccc2c(=O)c1Br | – | 26 | > 20000 | – | Survival (Plasmodium berghei [8]): <=13 day; Activity (Plasmodium berghei [7]): inactive
COC(=O)c1c[nH]c2cc(N3CCN(c4ccccc4)CC3)ccc2c1=O | 4.5 | 250 | > 20000 | 74 | solubility [5]: < 20 µM
COC(=O)c1c[nH]c2cc(CCN3CCN(c4ccccc4)CC3)ccc2c1=O | 25 | 1500 | > 20000 | – | Ratio EC50 [3]: 60; solubility [5]: ≥ 80 µM
COC(=O)c1c[nH]c2cc(CN3CCN(Cc4ccc(OC)cc4)CC3)ccc2c1=O | 2.5 | 800 | – | 83 | inhibition in vivo at 25 mg/kg (Plasmodium berghei [9]): 49.1%; inhibition in vivo at 50 mg/kg (Plasmodium berghei [10]): 20.1%; Activity (Plasmodium berghei [11]): Active; Activity (Plasmodium berghei [12]): inactive; Activity (Plasmodium berghei [13]): Active; Activity (Plasmodium berghei [14]): Active
COc1cc(NC(C)CCCN)c2ncccc2c1 (centres undefined) [PRIMAQUINE] | – | – | – | – | inhibition in vivo at 50 mg/kg (Plasmodium berghei [15]): > 99%
COC(=O)c1c[nH]c2cc(N3CCN(Cc4ccccc4)CC3)c(C)cc2c1=O | 13 | 980 | > 20000 | > 100 | Ratio EC50 [3]: 75
COC(=O)c1c[nH]c2cc(CN3CCN(c4ccc(F)cc4)CC3)c(OC)cc2c1=O | 1.8 | 220 | > 20000 | 32 | inhibition in vivo at 50 mg/kg (Plasmodium berghei [6]): 56.9%
COC(=O)c1c[nH]c2cc(CCN3CCN(Cc4ccc(OC)cc4)CC3)ccc2c1=O | 12 | – | > 20000 | – | solubility [5]: ≥ 80 µM
COC(=O)c1c[nH]c2cc(N3CCN(c4ccc(OC)cc4)CC3)c(OC)cc2c1=O | 43 | 2000 | > 20000 | > 100 | Ratio EC50 [3]: 47
COC(=O)c1c[nH]c2cc(CN3CCN(Cc4ccc(OC)cc4)CC3)c(OC)cc2c1=O | 10 | > 2000 | > 20000 | 52 | inhibition in vivo at 50 mg/kg (Plasmodium berghei [6]): 24.6%
COC(=O)c1c[nH]c2cc(CN3CCN(c4ccc(F)cc4)CC3)c(C)cc2c1=O | 0.84 | 350 | 16000 | 2.6 | Survival (Plasmodium berghei [8]): <=21 day
COC(=O)c1c[nH]c2cc(CN3CCN(c4ccc(C(F)(F)F)cc4)CC3)ccc2c1=O | 0.32 | 120 | 11000 | 16 | Survival (Plasmodium berghei [8]): <=21 day; Activity (Plasmodium berghei [7]): inactive
Cc1[nH]c2cc(CN3CCN(c4ccc(F)cc4)CC3)ccc2c(=O)c1Cl | 39 | 52 | > 20000 | – | Survival (Plasmodium berghei [8]): <=13 day; Activity (Plasmodium berghei [7]): inactive; inhibition in vivo at 10 mg/kg (Plasmodium berghei [16]): 11%
O=c1c(Br)c[nH]c2cc(CN3CCN(c4ccc(F)cc4)CC3)ccc12 | 810 | > 2000 | > 20000 | 0.86 | Survival (Plasmodium berghei [8]): <=13 day; Activity (Plasmodium berghei [7]): inactive; inhibition in vivo at 10 mg/kg (Plasmodium berghei [16]): 33%
COC(=O)c1c[nH]c2cc(N3CCN(Cc4ccc(OC)cc4)CC3)ccc2c1=O | 20 | 1300 | – | – | Ratio EC50 [3]: 65
COC(=O)c1c[nH]c2cc(CN3CCN(c4ccccc4)CC3)c(OC)cc2c1=O | 1.6 | 490 | > 20000 | 110 | inhibition in vivo at 50 mg/kg (Plasmodium berghei [6]): 82.4%
